Sampled rows, rich in hits. Any-hit rate of the full collection: about 6.5%.
PostGolgi yeast: growth inhibition of a yeast mutant, post-Golgi transport screen; post-Golgi transport phenotypic cell assay; inhibition, % at 10 µM; hit rate 0.9% among 98,000; AID 739;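 note: yeast cells grown in 1536-well plates; yeast grown about 18 h at 30C before absorbance read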
PostGolgi ctrl: yeast control strain growth, post-Golgi counter-screen; efflux-deficient yeast background strain, growth absorbance A615, 16 h; inhibition, % at 10 µM; hit rate 5% among 98,000
Candida biofilm: kills Candida albicans biofilms; C. albicans biofilm + clotrimazole, Alamar Blue; inhibition, % at 6 µM; hit rate 0.14% among 85,000;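 active = inhibition above 20%; inactive = inhibition below 20%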;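 note: preformed 24 hr biofilms exposed to compound for 48 hr; 0% = biofilm without compound and 100% = blank killed by clotrimazole plus chlorhexidine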
Pyk2 oligo antag: blocks oligomerization of human Pyk2 in cells; Q14289; Q293 cells, Pyk2 FERM NanoBiT luminescence; active compounds read low; z-score (the deposit names both 25 µM and 10 µM); hit rate 0.83% among 99,000; AID 1347419;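 active = Z-score of -3 or lower, scaled per plate to the spread of control and sample wells; inactive = z-score above -3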;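 note: negative z-score means lost luminescence so less FERM oligomerization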
Target sequence (Q14289 whole entry, looked up): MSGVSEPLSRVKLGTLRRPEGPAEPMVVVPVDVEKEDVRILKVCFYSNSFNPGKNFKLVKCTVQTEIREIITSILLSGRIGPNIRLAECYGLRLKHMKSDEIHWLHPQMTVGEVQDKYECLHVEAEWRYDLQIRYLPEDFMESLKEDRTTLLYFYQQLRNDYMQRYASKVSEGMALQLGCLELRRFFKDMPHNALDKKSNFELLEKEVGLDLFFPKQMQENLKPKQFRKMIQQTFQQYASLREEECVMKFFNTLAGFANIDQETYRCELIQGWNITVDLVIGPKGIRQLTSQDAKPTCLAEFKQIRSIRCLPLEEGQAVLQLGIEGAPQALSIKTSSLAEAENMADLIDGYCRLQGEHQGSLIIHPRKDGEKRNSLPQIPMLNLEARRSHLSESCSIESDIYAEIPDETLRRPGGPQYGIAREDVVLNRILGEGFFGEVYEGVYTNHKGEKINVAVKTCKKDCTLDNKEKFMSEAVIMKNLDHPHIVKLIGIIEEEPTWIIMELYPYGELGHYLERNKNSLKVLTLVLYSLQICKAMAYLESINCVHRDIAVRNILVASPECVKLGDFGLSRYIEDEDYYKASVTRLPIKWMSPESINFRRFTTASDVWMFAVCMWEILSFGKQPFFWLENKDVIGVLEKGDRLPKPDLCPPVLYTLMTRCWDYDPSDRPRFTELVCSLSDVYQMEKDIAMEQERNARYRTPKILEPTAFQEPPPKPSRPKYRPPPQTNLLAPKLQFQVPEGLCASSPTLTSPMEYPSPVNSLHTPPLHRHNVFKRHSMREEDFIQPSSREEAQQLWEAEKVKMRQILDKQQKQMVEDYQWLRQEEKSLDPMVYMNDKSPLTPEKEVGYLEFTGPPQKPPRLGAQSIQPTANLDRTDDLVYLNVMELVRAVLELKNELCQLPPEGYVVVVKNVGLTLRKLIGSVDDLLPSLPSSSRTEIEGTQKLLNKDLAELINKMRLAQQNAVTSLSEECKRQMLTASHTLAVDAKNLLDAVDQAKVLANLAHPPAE
Ecoli tolC: E. coli tolC mutant growth inhibition; E. coli BW25113 tolC mutant growth, OD615; growth inhibition, % at 10 µM (by protocol); hit rate 2.2% among 65,000;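 active = growth inhibition at or above a cutoff equal to the mean over every tested compound plus 3 SD, cut at about 60% in these data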;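 note: growth measured after 20 h incubation at 37 °C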
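Test system – E. coli BW25113 ΔtolC::kan, tolC deletion mutant strain · Detection – OD at 615 nm · Buffer or medium – LB with kanamycin 50 µg/mL · Times – 20 h compound exposure of bacteria at 37 °C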
E coli WT exp: growth inhibitors of E. coli BW25113 wild type. hit rate 0.15% among 98,000. OD600 absorbance. growth inhibition, % at 100 µM;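 active = growth inhibition above about 50% at one test dose, limit read from the data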;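 note: growth measured after 20 h incubation at 37 °C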
Starred values were filed as active, the others as inactive; nt = no result given; ! = not active in a repeat. Cut-off read from the data, not from the text of the source, unless noted: active = inhibition above about 30%; inactive = the rest.

SMILES	PostGolgi yeast	PostGolgi ctrl	Candida biofilm	Pyk2 oligo antag	Ecoli tolC	E coli WT exp
N#CC(c1cccc(Cl)c1)c1ccc2c(C(F)(F)F)cc(C(F)(F)F)nc2n1 (stereo not drawn)	99*	102*	7	-2.5	nt	0
CCOC(=O)c1sc(NC(=O)CSc2nc3c(cc2C#N)CCCCCC3)c(C#N)c1C	-2	0	1	-3.4*	-17	-5
CCOC(=O)C(C(C)=O)c1c(Br)c(O)c(O)c2c(C(=O)c3ccc(C)cc3)coc12 (stereo not drawn)	nt	nt	-1	-2.6	16	nt
CCc1ccc(NC(=O)CCNS(=O)(=O)c2cccc3nonc23)cc1	-1	1	0	-0.49	32	-2
NC(N)=N/N=C/c1ccc(OCc2ccc(Cl)cc2)cc1	-9	63*	nt	-1.2	nt	100*
O=C1OCCC1Sc1ncnc2sc3c(c12)CCC3 (stereo not drawn)	-8	2	9	0.05	1	2
CCc1cc(=O)oc2cc(C)c(CN3CCCC(C)C3)c(O)c12 (stereo not drawn)	33*	0	6	-0.25	8	-3
O=C(NCc1ccc(C(F)(F)F)cc1)C1CC(c2ccccc2[N+](=O)[O-])=NO1 (stereo not drawn)	-7	5	nt	nt	nt	11
CC1=C(C(=O)Nc2ccc(C)cc2C)C(c2ccc(C)o2)NC(=O)N1 (stereo not drawn)	7	18	9	0.4	nt	1
CCCCCn1c(SCc2ccncc2)nc2cc(C(=O)NCc3ccco3)ccc2c1=O	-2	43*	6	0.1	44	-24
O=C(NCC(c1cccnc1)N1CCN(c2ccccc2)CC1)OCc1ccccc1 (stereo not drawn)	nt	nt	7	-1.4	27	nt
O=S(=O)(NC1CC2CCC1C2)c1ccc(Br)s1 (stereo not drawn)	90*	91*	6	1.3	38	10
CCOC(=O)c1c(CN2CCN(c3ccccc3)CC2)oc2ccc(O)cc12	-2	32*	-2	nt	36	-3
Cc1cccc(Sc2nc(-c3ccccc3)ccc2C#N)c1	-5	-5	nt	0.14	nt	4
CSc1nc(NC(C)(C)C)nc(Oc2ccc(=O)n(C)n2)n1	-16	-4	-1	0.64	nt	1
CCOc1ccc(-c2[nH]ncc2Oc2ccccc2OCC)c(O)c1	91*	57*	8	-1.7	95*	22
CCOc1ccccc1N1CCN(Cc2ccco2)CC1	-8	3	2	0.61	nt	-4
Nc1ccccc1-c1nnc(SCc2ccccc2Cl)[nH]c1=O	-7	37*	1	-1.6	nt	-3
CN(C)c1ccc(-c2nn3c(C4CCCCC4)nnc3s2)cc1	0	20	0	-3.6*	58	-10
O=C(c1cccnc1)N1CCN(c2c(Cl)cccc2[N+](=O)[O-])CC1	10	7	nt	-0.81	nt	5
O=C1c2cnc3nc(SCc4ccc(Cl)cc4)nn3c2CC2c3ccccc3CCN12 (stereo not drawn)	18	35*	nt	1.6	nt	-6
O=C(C1CCN(S(=O)(=O)c2ccc3c(c2)OCCO3)CC1)N1CCc2ccccc21	-10	33*	9	-1.4	21	-10
Cc1cc2c(ncn2C(C)C)c(N)c1C	8	14	nt	-1.3	nt	-3
O=C(c1ccc(COc2ccccc2Br)o1)N1CCCCCC1	-1	38*	2	-1.9	61*	-5
C/C(=N\OC(=O)NC(C)C)c1sc(-c2ccc(Cl)cc2)nc1C	-2	36*	nt	-0.74	nt	-2
SMILES	PostGolgi yeast	PostGolgi ctrl	Candida biofilm	Pyk2 oligo antag	Ecoli tolC	E coli WT exp
Oc1ccc(Br)cc1-c1nc2cnccn2c1NC1CCCCC1	29	86*	4	-1.2	nt	-5
C=CCn1c(SCC(=O)Nc2sccc2C(N)=O)nc2ccc(Cl)cc2c1=O	-3	14	1	-3.2*	nt	-1
CC1CCC(C(C)C)C(OC(=O)COC(=O)c2ccc(=O)[nH]c2)C1 (stereo not drawn)	11	5	8	-0.17	63*	2
Cn1cc(SCC(=O)NCc2ccc3c(c2)OCO3)c2ccccc21	-14	7	4	nt	13	0
O=C(Nc1ccc(F)cc1)c1cc(S(=O)(=O)N2CCCCC2)cs1	2	13	nt	-0.44	11	-10
COc1ccccc1NC(=O)C1CCCN(S(=O)(=O)c2cnc[nH]2)C1 (stereo not drawn)	-20	10	12	nt	-22	0
Cc1ccc(-n2c(O)c(/C=N/n3cnnc3)c3ccccc3c2=O)cc1	3	34*!	10	0.38	6	2
CCOC(=O)c1cc2sccc2n1Cc1ccccc1	20	15	7	0.45	57	2
CCOCCn1c(SCCc2ccccc2)nc2c1c(=O)[nH]c(=O)n2C	-1	16	15	nt	3	-9
O=C(CCNc1cc(Cl)cc(Cl)c1)c1ccco1	7	15	5	1.1	85*	27
CCOC(=O)c1oc2cc(O)ccc2c(=O)c1-c1ccccc1OC	-4	11	10	-0.74	5	2
O=C(CNC(=O)c1ccccc1)NC1(C(=O)NC2CCCC2)CCCCC1	1	8	-7	0.73	7	5
CC(C)(C)Nc1nc(SCc2ccccc2)nc(N2CCOCC2)n1	-6	47*	1	-0.54	54	-23
CCCC1=C(C(=O)OCC)C(c2c(C)nn(-c3ccccc3)c2Cl)C(C#N)=C(N)O1 (stereo not drawn)	-4	23	8	-1.3	nt	8
Cn1c(NCc2cccc(Br)c2)nc2ccccc21	4	12	3	-0.02	25	18
C/C(N)=C(/C#N)C(=O)CSc1nc2cc(Cl)ccc2s1	-12	44*	nt	-0.05	21	-2
Cc1cccc(NC(=S)N/N=C/c2ccc([N+](=O)[O-])s2)c1	44*	96*	nt	0.87	nt	4
NS(=O)(=O)c1ccc(N2N=C(c3ccc(Br)cc3)CC2c2ccc(F)cc2)cc1 (stereo not drawn)	16	86*	nt	-0.02	nt	-9
Cc1cc(C)cc(OCC(=O)Nc2cccc(-c3nnc(-c4ccco4)o3)c2)c1	-1	27	2	-3.9*	1	-10
O=S(=O)(NCC(c1cccnc1)N1CCN(c2ccccc2)CC1)c1cccs1 (stereo not drawn)	88*	55*	8	-0.28	12	-7
O=S(=O)(Nc1nc2ccccc2s1)c1ccc(Br)s1	-1	33*	6	-1.1	76*	11
Clc1cccc(N/N=C(\Cc2nc3ccccc3[nH]2)c2ccccc2)c1	nt	nt	nt	-2.9	nt	nt
O=C(COC(=O)C1COc2ccccc2O1)Nc1ccc2c(c1)CCC2 (stereo not drawn)	13	10	6	-0.05	4	-1
C=CCn1c(SCC(=O)c2ccc(NS(=O)(=O)c3ccccc3)cc2)nnc1-c1cccs1	6	11	5	-0.15	3	-5
CCC1CCCCN1Cc1cc(OC)c(O)c([N+](=O)[O-])c1 (stereo not drawn)	-1	17	nt	nt	nt	-5
COc1ccc(Cn2c(SCc3ccccc3C)nc3cc(OC)c(OC)cc3c2=N)cc1	-1	67*	nt	-0.71	nt	11
